Read-outs that look alike come from different tables or passages of the source.

The values that follow come from PMC12415985 (Journal of medicinal chemistry, 2025).

For data set [1], the system named is Tg68pBAG1:nLuc,DHFR bradyzoites. Put plainly: In vitro differentiated bradyzoite growth inhibition. As to conditions: for EC50: Toxoplasma gondii. The format is cell-based, Toxoplasma gondii.
The test system of data set [2] is TgME49-Fluc. The experiment in a line: Time dependent tachyzoite inhibition, 4 h washout vs 72 h continuous. Type of data set: cell-based, Toxoplasma gondii. The note with it: vs continuous 72 h.
Data set [3] has as its system TgME49-EW bradyzoites. Put plainly: Ex vivo purified. Type of data set: cell-based, Toxoplasma gondii. As to conditions: 3X EC90, 4 h washout vs continual treatment.
The test system of data set [4] is TgME49-EW intact cysts. The experiment in a line: Intact tissue cyst treatment and plaque outgrowth assay. The format is cell-based, Toxoplasma gondii. Put shortly:
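Percoll-purified brain tissue cysts (10 per compound) were exposed to 3xEC90 in tubes at 37°C for 4 or 24 h, then washed 3× with PBS. Bradyzoites were freed by acid-pepsin, neutralized, and split into parallel 6-well plates with compound (constant) or without (washout). Plates ran 12−14 days at 37°C, 5% CO2. Plaques were ethanol-fixed, crystal-violet stained, counted by microscopy and normalized to the DMSO control.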

Data set [5] has as its system TgME49-Fluc. The experiment in a line: Luciferase-based tachyzoite growth inhibition assay. The note with it: for EC50: read-out: TgM49 EC50. The format is cell-based, Toxoplasma gondii.
The subject of data set [6] is TgME49-FLuc tachyzoites. The note with it: for Culture positive / Plaque positive / Survivors: n=8.
Data set [7] deals with TgME49-FLuc tachyzoites. Type of data set: in vivo, Toxoplasma gondii. As to conditions: Ifngr1-/- mice, 0.25 mg/ml in drinking water, n=11.
Data set [8] has as its system HepG2 cells. Put plainly: Host cell cytotoxicity, HepG2. The format is cell-based, human.
Data set [9] deals with MDCK-MDR1. The format is in vitro ADME.
In data set [10] the test system is THP-1 cells. Put plainly: Host cell cytotoxicity, THP-1. The format is cell-based, human. In a few lines:
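THP-1 cells were seeded at 10×10^3/well and differentiated with 10 ng/mL PMA for 24 h before compound addition. Compounds were given as a 10-dose 3-fold series from a 120 μM 2x working solution for 72 h at 37°C, 5% CO2. Viability was read by CellTiter-Glo luminescence.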

Data set [11] is described as follows: Plasma protein binding. The note with it: CD-1 mouse plasma. Type of data set: in vitro ADME.
The nature of data set [12]: Plasma protein binding. Type of data set: in vitro ADME.
The nature of data set [13]: Microsomal stability, mouse liver microsomes. Type of data set: in vitro ADME. On the technique in general: Liver microsomes are vesicles of endoplasmic reticulum, rich in cytochrome P450 enzymes.
Data set [14] is described as follows: Brain homogenate binding. Type of data set: in vitro ADME. As to conditions: CD-1 mouse brain homogenate.
Data set [15] deals with hERG (Homo sapiens, UniProt Q12809). Put plainly: hERG inhibition in CHO cell. The note with it: read-out: hERG inhibition CHO cell IC50. The format is cell-based.
Sequence of hERG (Q12809 whole entry): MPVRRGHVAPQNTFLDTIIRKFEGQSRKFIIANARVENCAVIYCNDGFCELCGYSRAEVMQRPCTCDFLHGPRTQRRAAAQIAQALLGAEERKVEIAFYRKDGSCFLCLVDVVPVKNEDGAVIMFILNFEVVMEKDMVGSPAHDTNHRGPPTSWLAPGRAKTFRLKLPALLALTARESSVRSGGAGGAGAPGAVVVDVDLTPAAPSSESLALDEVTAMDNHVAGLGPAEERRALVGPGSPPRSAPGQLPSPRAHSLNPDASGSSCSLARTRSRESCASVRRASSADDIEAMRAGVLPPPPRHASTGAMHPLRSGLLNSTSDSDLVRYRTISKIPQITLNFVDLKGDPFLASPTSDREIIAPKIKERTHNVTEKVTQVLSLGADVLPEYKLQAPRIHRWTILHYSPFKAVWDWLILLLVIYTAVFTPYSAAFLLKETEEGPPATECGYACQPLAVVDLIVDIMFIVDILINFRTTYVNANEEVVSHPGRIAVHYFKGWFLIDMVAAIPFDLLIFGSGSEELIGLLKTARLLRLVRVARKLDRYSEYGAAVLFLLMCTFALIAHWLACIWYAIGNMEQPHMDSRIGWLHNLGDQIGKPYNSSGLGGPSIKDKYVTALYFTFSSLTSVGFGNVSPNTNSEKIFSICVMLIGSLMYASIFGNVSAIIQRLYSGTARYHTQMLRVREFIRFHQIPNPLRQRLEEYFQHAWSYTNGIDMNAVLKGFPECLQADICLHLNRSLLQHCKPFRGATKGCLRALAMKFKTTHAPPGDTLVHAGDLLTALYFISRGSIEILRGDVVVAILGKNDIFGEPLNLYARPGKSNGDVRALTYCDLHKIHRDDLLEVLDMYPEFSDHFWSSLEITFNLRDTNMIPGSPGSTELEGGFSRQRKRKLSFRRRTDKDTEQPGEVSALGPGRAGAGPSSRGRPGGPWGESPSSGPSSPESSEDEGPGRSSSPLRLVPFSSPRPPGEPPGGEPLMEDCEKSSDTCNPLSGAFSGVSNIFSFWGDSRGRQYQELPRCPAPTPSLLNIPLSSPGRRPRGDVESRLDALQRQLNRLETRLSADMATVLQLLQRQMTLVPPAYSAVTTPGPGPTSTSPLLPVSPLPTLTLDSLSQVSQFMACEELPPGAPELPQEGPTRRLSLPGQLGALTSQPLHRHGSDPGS
Data set [16] is described as follows: Pharmacokinetics in mice. The format is in vivo, CD-1 mice. As to conditions: 10 mg/kg PO. In a few lines: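 Fasted male CD-1 mice (3 per group) received a single oral 10 mg/kg dose as a suspension. Blood and brain were sampled at 1, 3 and 8 h. Plasma was obtained by centrifugation and stored below −20 °C. Plasma and brain concentrations were measured by LC−MS/MS. Parameters came from noncompartmental analysis, and brain/plasma ratio is given at the indicated time.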

Data set [17] relates to TgRH-PheRS[L497I]-FLuc. The experiment in a line: Growth inhibition of PheRS L497I resistant line vs parental line. The format is cell-based, Toxoplasma gondii. The note with it: EC50 fold resistance, TgL497I vs parental TgRHΔhxgprtΔku80. In a few lines: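 Firefly-luciferase tachyzoites were used: the PheRS[L497I] line, made in the parental TgRHΔΔ-FLuc (type I) strain, and the parental line itself. Each well of confluent HFF got 5×10^3 fresh tachyzoites and a 3-fold compound series, at 0.1% DMSO final. After 72 h at 37°C, cells were lysed and luciferase read. […] FR = resistant EC50 / parental EC50.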

[18] abbreviates: Toxoplasma gondii, read-out: TgME49 EC90.
Where [19] appears, read: Experiment 1, 0.25 mg/ml in drinking water.
The mark [20] stands for this setting: formulation A, na = not detected.

A word on the EC50: it is the concentration giving half of the maximal effect. As usually defined, the EC90 is the concentration at which the effect reaches the 90% level. For `O=C1C(O)=C([C@H]2CC[C@H](c3ccc(Cl)cc3)CC2)C(=O)c2ccccc21` [Atovaquone], the EC50 in data set [1] (pH 8.2, read-out: Tg68 EC50 (Alkaline)) is 1590 nM; in [1] (read-out: Tg68 EC50 (Glutamine)), 52 nM; in data set [5] (Toxoplasma gondii) it was 71 nM. Besides, the “potency after 4 h treatment vs continuous treatment (in words)” value in [2] is reported as “only effective when used for 72 h treatment”. For the same compound, the “inhibition of outgrowth of liberated bradyzoites (in words)” value in [3] was “only active when used continuously”. For the same compound, in [4] (3X EC90, 24 h treatment), the “activity on intact cysts (in words)” value is recorded as “among the most effective compounds in this assay”. Besides, the EC90 in data set [5] (setting [18]) is 163 nM.

As for `Nc1ccc(S(=O)(=O)Nc2ncccn2)cc1` [Sulfadiazine], in data set [6] (setting [19]), the weight loss entry is “little weight loss”, the Culture positive was found to be 6, the Plaque positive was 7 and the Survivors is reported as 8. In addition, the “mice harboring chronic infection (of 8)” value in data set [6] (Experiment 1, sulfadiazine in drinking water) is 7. Also, the “survival vs vehicle control” value in [7] is given as “survived significantly longer”.

What is called CC50 is the concentration giving 50% cytotoxicity. The IC50 is the concentration at which inhibition is half-maximal. As for `COc1ccc(NC(=O)N2CCCCN3[C@H](CN(C)C)[C@H](c4ccc(C#Cc5ccccc5)cc4)[C@@H]3C2)cc1` [BRD7929], the “fold elevation of bradyzoite EC50 compared to tachyzoite conditions” value in data set [1] (in vitro differentiated bradyzoites vs tachyzoites) lay in the range of 3 to 5 fold. Besides, in [6] (Experiment 1, 10 mg/kg QD), the weight loss entry was “little weight loss”. Further, the Survivors in data set [6] (Experiment 1, 10 mg/kg QD p.o. 4-10 DPI) stood at 8. In addition, the Culture positive in data set [6] (Experiment 1, 10 mg/kg QD, outgrowth in HFF culture) is 1. The Plaque positive in data set [6] (Experiment 1, 10 mg/kg QD, plaquing assay after 14 days) was determined as 1. Also, in data set [6] (Experiment 1, 10 mg/kg QD, EC50 determination using TgME49 expressing firefly luciferase), the “EC50 of recovered parasites” value was “No change”. Besides, the “mice harboring chronic infection (of 8)” value in [6] (Experiment 1, 10 mg/kg QD, brain homogenate outgrowth) is listed as 1. The SI in data set [8] (HepG2 CC50 / EC50 TgME49) turned out to be 147. Besides, the CC50 in data set [8] (read-out: HepG2 CC50, Table 2) is 6070 nM. In data set [9], the “MDCK-MDR1 Permeability A-B Papp” value is recorded as 0.28 10^−6cm/s and the “MDCK-MDR1 Permeability B-A Papp” value is 9.62 10^−6cm/s. This compound had an SSII in data set [10] (THP-1 CC50 / EC50 TgME49) of 24. The CC50 in [10] (read-out: THP-1 CC50, Table 2) amounted to 1010 nM. Besides, the “Plasma protein binding % (CD-1 mouse)” value in data set [11] was found to be 99.6%. Besides, the “Plasma protein binding % (human)” value in data set [12] was 99.56%. Further, in data set [13] (calculated with mouse liver blood flow of 90ml/min/kg, second value of cell), the “Eh (hepatic extraction)” value was 0.40. In data set [13] (mouse liver microsomes, first value of cell), this compound registered a Microsomal stability mouse of 15.41 µL/min/mg. Also, the “inhibition of outgrowth from intact cysts” value in [4] (3X EC90, 24 h treatment followed by washing and plating without compound) was “up to 50%”. Moreover, in data set [14], the “Brain Homogenate binding %(CD-1 mouse)” value worked out at 99.98%. The IC50 in [15] was determined as 540 nM. Besides, the “Plasma Cmax/D” value in data set [16] (formulation A (75% PEG300, 25% D5W), na = not detected) came to 40.6 ± 10.4 ng/mL. Also, in data set [16] (formulation A, 8h), the “Mouse B/P (time)” value is given as 4.4 (8h). In data set [16] (setting [20]), the “Brain AUClast/D” value is 807 ng·h/mL, the “Brain Cmax/D” value worked out at 179 ± 60.7 ng/mL and the “Plasma AUClast/D” value stood at 220.9 ng·h/mL. For the same compound, the “TgL497I EC50/ Parental EC50 (FR)” value in data set [17] was 78. Also, in data set [5] (read-out: Tg EC90, Table 3), the EC90 is 134 ± 85 nM. In data set [5] (ME49 expressing firefly luciferase, Table 2), the EC50 turned out to be 41 nM. Also, in [5] (read-out: TgME49 EC90, ME49 expressing firefly luciferase, Table 2), the EC90 is 139 nM.

Consider `CCc1nc(N)nc(N)c1-c1ccc(Cl)cc1` [Pyrimethamine], for which the “potency after 4 h treatment vs continuous treatment (in words)” value in data set [2] is given as “only effective when used for 72 h treatment”. In addition, the “inhibition of outgrowth of liberated bradyzoites (in words)” value in data set [3] is “only active when used continuously”. Also, the EC50 in data set [5] (Toxoplasma gondii) stood at 330 nM. The EC90 in data set [5] (setting [18]) was determined as 551 nM.
